# Reference: ChEMBL document CHEMBL1155452, “Oncocin (VDKPPYLPRPRPPRRIYNR-NH2): a novel antibacterial peptide optimized against gram-negative human pathogens” (J Med Chem, 2010)
# Where a SMILES comes first, the peptide text is derived from it. [ ]: non-standard residue; d: D form. Orn = NCCC[C@H](N)C(=O)O
# Columns and labels:
# [1] = Stability in 100% mouse serum assessed as half life at 75 ug/ml by MALDI-TOF-MS analysis; assay type: ADME, cell-free
# Outline: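 Peptide at 75 μg/mL final in pooled mouse serum (undiluted or 25% v:v aqueous), 37 °C. Triplicate aliquots taken at 0, 30, 60, 120 and 240 min and precipitated with 3% TCA on ice for 10 min. Supernatant neutralized with NaOH and analysed by RP-HPLC on C18 with TFA-containing gradient. Amounts expressed relative to 0 min; metabolites identified by MALDI-TOF-MS.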
# Stenotrophomonas [2] = assay: Antimicrobial activity against Stenotrophomonas ICB 7789 after 20 hrs by broth microdilution method; assay type: functional; settings: ICB 7789, 20 h
# Outline: (§1)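 Pathogens grown overnight on Columbia agar. Colonies suspended in 0.9% saline to OD 0.1, diluted 1:300 in 1% TSB, final (1-2) × 10^5 cfu/well. Peptides 2-fold serially diluted in 1% TSB from 128 to typically 0.5 μg/mL. Incubation at 37 °C; A595 read after 20 ± 2 h. MIC is the lowest concentration with absorbance not above medium only. Triplicate.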
# Enterobacter cloacae [3] = assay: Antimicrobial activity against Enterobacter cloacae Ha89 after 20 hrs by broth microdilution method; assay type: functional; settings: Ha89, 20 h; outline: as §1
# Pseudomonas aeruginosa [4] = assay: Antimicrobial activity against Pseudomonas aeruginosa ATCC 27853 after 20 hrs by broth microdilution method; assay type: functional; settings: ATCC 27853, 20 h
# Outline: (§2)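 Pathogenic strains grown overnight on Columbia agar, colonies suspended in 0.9% saline to OD 0.1, diluted 1:300 in 1% TSB; final (1-2) × 10^5 cfu/well. Peptides 2-fold serially diluted in 1% TSB from 128 μg/mL, typically to 0.5 μg/mL. Incubated 37 °C, absorbance at 595 nm after 20 ± 2 h, in triplicate; MIC = lowest concentration with absorbance not exceeding medium only.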
# SH-SY5Y = assay: Cytotoxicity against human SH-SY5Y cells at 600 ug/ml after 24 hrs by MTT assay; assay type: cell-based
# Outline: (§3)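 HeLa (1.5 × 10^4/well, seeded overnight) or SH-SY5Y (2 × 10^4/well, differentiated 5 days with 10 μM trans-retinoic acid) in DMEM/Ham's F-12 with 5% or 15% FBS. Peptide added at 600 μg/mL for 24 h at 37 °C, 5% CO2. MTT 0.5 mg/mL for 4 h, then SDS/HCl for 16 h; A590 read against 650 nm. Normalized to PBS (100%); DMSO 12% as positive control.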
# Acinetobacter baumannii [5] = assay: Antimicrobial activity against Acinetobacter baumannii ICB 9250 after 20 hrs by broth microdilution method; assay type: functional; settings: ICB 9250, 20 h; outline: as §1
# Stenotrophomonas [6] = assay: Antimicrobial activity against Stenotrophomonas ICB 7569 after 20 hrs by broth microdilution method; assay type: functional; settings: ICB 7569, 20 h; outline: as §1
# Proteus vulgaris [7] = assay: Antimicrobial activity against Proteus vulgaris ICB 9081 after 20 hrs by broth microdilution method; assay type: functional; settings: ICB 9081, 20 h; outline: as §1
# Pseudomonas aeruginosa [8] = assay: Antimicrobial activity against Pseudomonas aeruginosa 70108001 after 20 hrs by broth microdilution method; assay type: functional; settings: Pseudomonas aeruginosa, 70108001, 20 h; outline: as §2
# Klebsiella pneumoniae [9] = assay: Antimicrobial activity against Klebsiella pneumoniae 63 after 20 hrs by broth microdilution method; assay type: functional; settings: Klebsiella pneumoniae, 63, 20 h; outline: as §2
# Pseudomonas aeruginosa [10] = assay: Antimicrobial activity against Pseudomonas aeruginosa PAO1 after 20 hrs by broth microdilution method; assay type: functional; settings: PAO1, 20 h; outline: as §2
# Pseudomonas aeruginosa [11] = assay: Antimicrobial activity against Pseudomonas aeruginosa Walter after 20 hrs by broth microdilution method; assay type: functional; outline: as §2
# Klebsiella pneumoniae [12] = assay: Antimicrobial activity against Klebsiella pneumoniae 8085 after 20 hrs by broth microdilution method; assay type: functional; settings: Klebsiella pneumoniae, 8085, 20 h; outline: as §1
# Enterobacter cloacae [13] = assay: Antimicrobial activity against Enterobacter cloacae 34654 after 20 hrs by broth microdilution method; assay type: functional; settings: Enterobacter cloacae, 34654, 20 h; outline: as §1
# Acinetobacter baumannii [14] = assay: Antimicrobial activity against Acinetobacter baumannii ICB 14067 after 20 hrs by broth microdilution method; assay type: functional; settings: ICB 14067, 20 h; outline: as §1
# Escherichia coli [15] = assay: Antibacterial activity against Escherichia coli BL21 AI after 20 hrs by broth microdilution assay; assay type: functional
# Outline: (§4)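 Nutrient-broth overnight cultures diluted in 1% TSB; E. coli BL21AI 7.5 × 10^5 cells/well, M. luteus ATCC 10240 2 × 10^6 cells/well. Peptides serially 2-fold diluted in 1% TSB from 128 to typically 0.5 μg/mL. Incubation at 37 °C; A595 read after 20 ± 2 h. MIC is the lowest concentration with absorbance not above medium only. Triplicate.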
# Escherichia coli [16] = assay: Antimicrobial activity against Escherichia coli 70430001 after 20 hrs by broth microdilution method; assay type: functional; settings: Escherichia coli, 70430001, 20 h; outline: as §1
# Proteus vulgaris [17] = assay: Antimicrobial activity against Proteus vulgaris ICB 9095 after 20 hrs by broth microdilution method; assay type: functional; settings: ICB 9095, 20 h; outline: as §1
# Pseudomonas aeruginosa [18] = assay: Antimicrobial activity against Pseudomonas aeruginosa 61118003 after 20 hrs by broth microdilution method; assay type: functional; settings: Pseudomonas aeruginosa, 61118003, 20 h; outline: as §2
# Micrococcus luteus = assay: Antibacterial activity against Micrococcus luteus ATCC 10240 after 20 hrs by broth microdilution assay; assay type: functional; settings: ATCC 10240, 20 h; outline: as §4
# Escherichia coli [19] = assay: Antimicrobial activity against Escherichia coli 455/7 after 20 hrs by broth microdilution method; assay type: functional; settings: 455/7, 20 h; outline: as §1
# Enterobacter cloacae [20] = assay: Antimicrobial activity against Enterobacter cloacae Ha185 after 20 hrs by broth microdilution method; assay type: functional; settings: Ha185, 20 h; outline: as §2
# Acinetobacter baumannii [21] = assay: Antimicrobial activity against Acinetobacter baumannii M17 after 20 hrs by broth microdilution method; assay type: functional; settings: M17, 20 h; outline: as §1
# HeLa = assay: Cytotoxicity against human HeLa cells at 600 ug/ml after 24 hrs by MTT assay; assay type: cell-based; outline: as §3
# Escherichia coli [22] = assay: Antimicrobial activity against Escherichia coli Neumann after 20 hrs by broth microdilution method; assay type: functional; outline: as §1
# Klebsiella pneumoniae [23] = assay: Antimicrobial activity against Klebsiella pneumoniae 57 USA after 20 hrs by broth microdilution method; assay type: functional; outline: as §1
# Escherichia coli [24] = assay: Antimicrobial activity against Escherichia coli 8474 after 20 hrs by broth microdilution method; assay type: functional; settings: Escherichia coli, 8474, 20 h; outline: as §1
# Escherichia coli [25] = assay: Antimicrobial activity against Escherichia coli 205024 after 20 hrs by broth microdilution method; assay type: functional; settings: Escherichia coli, 205024, 20 h; outline: as §1
# Enterobacter cloacae [26] = assay: Antimicrobial activity against Enterobacter cloacae Ha089 after 20 hrs by broth microdilution method; assay type: functional; settings: Ha089, 20 h; outline: as §1
# Escherichia coli [27] = assay: Antimicrobial activity against Escherichia coli 70502001 after 20 hrs by broth microdilution method; assay type: functional; settings: Escherichia coli, 70502001, 20 h; outline: as §1
# Acinetobacter baumannii [28] = assay: Antimicrobial activity against Acinetobacter baumannii ICB 14072 after 20 hrs by broth microdilution method; assay type: functional; settings: ICB 14072, 20 h; outline: as §1
# Pseudomonas aeruginosa [29] = assay: Antimicrobial activity against Pseudomonas aeruginosa DSM 3227 after 20 hrs by broth microdilution method; assay type: functional; settings: DSM 3227, 20 h; outline: as §2
# Klebsiella pneumoniae [30] = assay: Antimicrobial activity against Klebsiella pneumoniae ATCC 12657 after 20 hrs by broth microdilution method; assay type: functional; settings: ATCC 12657, 20 h; outline: as §1
# Klebsiella pneumoniae [31] = assay: Antimicrobial activity against Klebsiella pneumoniae DSM 681 after 20 hrs by broth microdilution method; assay type: functional; settings: DSM 681, 20 h; outline: as §1
# Pseudomonas aeruginosa [32] = assay: Antimicrobial activity against Pseudomonas aeruginosa 60909001 after 20 hrs by broth microdilution method; assay type: functional; settings: Pseudomonas aeruginosa, 60909001, 20 h; outline: as §2
# Pseudomonas aeruginosa [33] = assay: Antimicrobial activity against Pseudomonas aeruginosa 60811001 after 20 hrs by broth microdilution method; assay type: functional; settings: Pseudomonas aeruginosa, 60811001, 20 h; outline: as §2
# Escherichia coli [34] = assay: Antimicrobial activity against Escherichia coli 70419002 after 20 hrs by broth microdilution method; assay type: functional; settings: Escherichia coli, 70419002, 20 h; outline: as §1
# Enterobacter cloacae [35] = assay: Antimicrobial activity against Enterobacter cloacae Ha088 after 20 hrs by broth microdilution method; assay type: functional; settings: Ha088, 20 h; outline: as §1
# Escherichia coli [36] = assay: Antimicrobial activity against Escherichia coli 70329001 after 20 hrs by broth microdilution method; assay type: functional; settings: Escherichia coli, 70329001, 20 h; outline: as §1
# Klebsiella pneumoniae [37] = assay: Antimicrobial activity against Klebsiella pneumoniae ATCC 27799 after 20 hrs by broth microdilution method; assay type: functional; settings: ATCC 27799, 20 h; outline: as §2
# Stenotrophomonas [38] = assay: Antimicrobial activity against Stenotrophomonas ICB 308054 after 20 hrs by broth microdilution method; assay type: functional; settings: ICB 308054, 20 h; outline: as §1
# Acinetobacter baumannii [39] = assay: Antimicrobial activity against Acinetobacter baumannii ICB 14073 after 20 hrs by broth microdilution method; assay type: functional; settings: ICB 14073, 20 h; outline: as §1
molecule,measurement,setting,value
CC[C@H](C)[C@H](NC(=O)[C@H](CCCN)NC(=O)[C@H](CCCNC(=N)N)NC(=O)[C@@H]1CCCN1C(=O)[C@@H]1CCCN1C(=O)[C@H](CCCNC(=N)N)NC(=O)[C@@H]1CCCN1C(=O)[C@H](CCCNC(=N)N)NC(=O)[C@@H]1CCCN1C(=O)[C@H](CC(C)C)NC(=O)[C@H](Cc1ccc(O)cc1)NC(=O)[C@@H]1CCCN1C(=O)[C@@H]1CCCN1C(=O)[C@H](CCCCN)NC(=O)[C@H](CC(=O)O)NC(=O)[C@@H](N)C(C)C)C(=O)N[C@@H](Cc1ccc(O)cc1)C(=O)N[C@@H](CC(N)=O)C(=O)N[C@@H](CCCN)C(N)=O (H-VDKPPYLPRPRPPR[Orn]IYN[Orn]-NH2),half-life at 75 ug/ml,[1],3 h
same,MIC,Stenotrophomonas [2],32 µg/mL
same,MIC,Enterobacter cloacae [3],0.25 µg/mL
same,MIC,Pseudomonas aeruginosa [4],2 µg/mL
same,Activity,SH-SY5Y,Non-toxic
same,MIC,Acinetobacter baumannii [5],0.5 µg/mL
same,MIC,Stenotrophomonas [6],16 µg/mL
same,MIC,Proteus vulgaris [7],8 µg/mL
same,MIC,Pseudomonas aeruginosa [8],2 µg/mL
same,MIC,Klebsiella pneumoniae [9],2 µg/mL
same,MIC,Pseudomonas aeruginosa [10],2 µg/mL
same,MIC,Pseudomonas aeruginosa [11],4 µg/mL
same,MIC,Klebsiella pneumoniae [12],0.5 µg/mL
same,MIC,Enterobacter cloacae [13],0.5 µg/mL
same,MIC,Acinetobacter baumannii [14],1 µg/mL
same,MIC,Escherichia coli [15],8 µg/mL
same,MIC,Escherichia coli [16],0.5 µg/mL
same,MIC,Proteus vulgaris [17],4 µg/mL
same,MIC,Pseudomonas aeruginosa [18],1 µg/mL
same,MIC,Micrococcus luteus,8 µg/mL
same,MIC,Escherichia coli [19],0.5 µg/mL
same,MIC,Enterobacter cloacae [20],0.5 µg/mL
same,MIC,Acinetobacter baumannii [21],1 µg/mL
same,Activity,HeLa,Non-toxic
same,MIC,Escherichia coli [22],0.5 µg/mL
same,MIC,Klebsiella pneumoniae [23],0.5 µg/mL
same,MIC,Escherichia coli [24],0.5 µg/mL
same,MIC,Escherichia coli [25],1 µg/mL
same,MIC,Enterobacter cloacae [26],0.25 µg/mL
same,MIC,Escherichia coli [27],1 µg/mL
same,MIC,Acinetobacter baumannii [28],1 µg/mL
same,MIC,Pseudomonas aeruginosa [29],4 µg/mL
same,MIC,Klebsiella pneumoniae [30],0.5 µg/mL
same,MIC,Klebsiella pneumoniae [31],0.5 µg/mL
same,MIC,Pseudomonas aeruginosa [32],1 µg/mL
same,MIC,Pseudomonas aeruginosa [33],2 µg/mL
same,MIC,Escherichia coli [34],2 µg/mL
same,MIC,Enterobacter cloacae [35],0.25 µg/mL
same,MIC,Escherichia coli [36],1 µg/mL
same,MIC,Klebsiella pneumoniae [37],1 µg/mL
same,MIC,Stenotrophomonas [38],32 µg/mL
same,MIC,Acinetobacter baumannii [39],1 µg/mL
H-VDKPPYLPRPRPPRRIYNNR-NH2,MIC,Escherichia coli [15],8 µg/mL
same,MIC,Micrococcus luteus,8 µg/mL
H-VDKPPYLPRPRPPRRIYNRN-OH,MIC,Escherichia coli [15],8 µg/mL
same,MIC,Micrococcus luteus,16 µg/mL
H-VDKPPYLPRPRPPRRIYN-OH,MIC,Escherichia coli [15],64 µg/mL
same,MIC,Micrococcus luteus,128 µg/mL
